Values after ≈ are worked out from the molar mass of the structure shown.
What was measured:
Staphylococcus aureus [1] = assay: Antibacterial activity against methicillin-resistant Staphylococcus aureus assessed as complete reduction in bacterial cell growth by CLSI protocol based broth liquid microdilution method; format: functional
Summary of the method: (§1)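 Broth liquid microdilution per CLSI guidelines; isolates identified on an automated MicroScan system before testing. MIC taken as lowest concentration giving total inhibition of bacterial growth, reported in μg/mL. S. aureus ATCC29213 run as the control strain.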

Enterococcus faecium [2] = assay: Antibacterial activity against vancomycin-resistant Enterococcus faecium assessed as complete reduction in bacterial cell growth by CLSI protocol based broth liquid microdilution method; format: functional; summary of the method: as §1
Enterococcus faecalis [3] = assay: Antibacterial activity against linezolid-resistant Enterococcus faecalis assessed as complete reduction in bacterial cell growth by CLSI protocol based broth liquid microdilution method; format: functional; summary of the method: as §1
Staphylococcus aureus [4] = assay: Antibacterial activity against Staphylococcus aureus ATCC 29213 assessed as complete reduction in bacterial cell growth by CLSI protocol based broth liquid microdilution method; format: functional; summary of the method: as §1
Staphylococcus aureus [5] = assay: Antibacterial activity against methicillin-sensitive Staphylococcus aureus assessed as complete reduction in bacterial cell growth by CLSI protocol based broth liquid microdilution method; format: functional; summary of the method: as §1
MAO-A = target: T1, MAO-A (Homo sapiens, UniProt P21397); assay: Inhibition of recombinant human MAO-A (active motif 31502) at 30 uM using luciferin as substrate incubated for 15 mins followed by substrate addition and measured after 60 mins by luminescence based method relative to control; conditions: probe luciferin
T1 sequence (P21397 whole entry): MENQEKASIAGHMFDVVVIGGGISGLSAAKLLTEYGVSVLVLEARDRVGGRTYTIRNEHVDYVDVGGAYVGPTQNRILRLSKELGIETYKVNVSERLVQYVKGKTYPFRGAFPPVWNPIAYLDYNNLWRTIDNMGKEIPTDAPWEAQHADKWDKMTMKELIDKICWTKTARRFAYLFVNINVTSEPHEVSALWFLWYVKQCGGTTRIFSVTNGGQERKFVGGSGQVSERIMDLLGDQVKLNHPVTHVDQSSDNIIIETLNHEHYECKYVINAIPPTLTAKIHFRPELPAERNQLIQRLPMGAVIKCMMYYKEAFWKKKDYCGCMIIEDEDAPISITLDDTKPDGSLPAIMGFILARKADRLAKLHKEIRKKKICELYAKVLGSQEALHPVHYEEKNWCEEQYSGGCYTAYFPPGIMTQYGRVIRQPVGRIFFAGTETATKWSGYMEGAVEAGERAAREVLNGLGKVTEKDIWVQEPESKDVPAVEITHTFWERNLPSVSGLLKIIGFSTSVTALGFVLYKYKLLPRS
Summary of the method: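 Recombinant human MAO-A was measured with the MAO-Glo kit, modified. Compounds were in DMSO (1% DMSO final) and preincubated with enzyme 15 min at room temperature. Luciferin-derivative substrate was then added and the reaction run 60 min at room temperature. Luciferase detection reagent was added for 20 min and luminescence read. Buffer without enzyme served as the 100% inhibition control; DMSO alone as the no-inhibition control. Percent inhibition = (Max − signal)/(Max − Min)×100.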

Staphylococcus aureus [6] = assay: Antibacterial activity against clinical isolates of methicillin-sensitive Staphylococcus aureus assessed as reduction in bacterial cell growth by CLSI protocol based broth microdilution method; format: functional; summary of the method: as §1
Enterococcus faecium [7] = assay: Antibacterial activity against clinical isolates of vancomycin-resistant Enterococcus faecium assessed as complete reduction in bacterial cell growth by CLSI protocol based broth liquid microdilution method; format: functional; summary of the method: as §1
Enterococcus faecalis [8] = assay: Antibacterial activity against clinical isolates of linezolid-resistant Enterococcus faecalis assessed as complete reduction in bacterial cell growth by CLSI protocol based broth liquid microdilution method; format: functional; summary of the method: as §1
[9] = Stability in human liver microsomes assessed as half life at 1.5 uM preincubated for 5 mins with NADPH and measured after 45 mins by LC/MS analysis; format: ADME, Microsome; conditions: microsomes, 0.75 h, 1.5 µM
Summary of the method: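 Compound solution at 1.5 µM with 0.75 mg/mL microsomes (before NADPH addition) was preincubated 5 min at 37 °C. Reactions were started with NADPH (6 mM stock). Samples were quenched with acetonitrile containing internal standard at 0, 5, 15, 30 and 45 min, then centrifuged, and the supernatant was diluted with water for LC/MS. Runs were in duplicate. T1/2 = ln2/k from the log-linear slope, and CLint was derived from T1/2.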

HepG2 = assay: Cytotoxicity against human HepG2 cells assessed as reduction in cell viability incubated for 48 hrs by MTT assay; format: cell-based; conditions: HepG2, 48 h
Summary of the method: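 HepG2 cells were grown in RPMI1640 with 10% FBS and plated at about 4×10^4 cells/well in MEM. After 24 h at 37 °C in 5% CO2, compounds were added at the indicated final concentrations for 48 h. MTT was added (0.5 mg/mL final) for 4 h at 37 °C and the formazan dissolved in DMSO. Absorbance was read at 492 nm (630 nm reference). Each compound was tested three times; IC50 given as mean ± SD.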

| Structure (SMILES) | MIC (Staphylococcus aureus [1]) [µg/mL] | MIC (Enterococcus faecium [2]) [µg/mL] | MIC (Enterococcus faecalis [3]) [µg/mL] | MIC (Staphylococcus aureus [4]) [µg/mL] | MIC (Staphylococcus aureus [5]) [µg/mL] | inhibition at 1 h, 30 µM (MAO-A) [%] | MIC (Staphylococcus aureus [6]) [µg/mL] | MIC (Enterococcus faecium [7]) [µg/mL] | MIC (Enterococcus faecalis [8]) [µg/mL] | Stability [9] | IC50 (HepG2) [µM] |
| --- | --- | --- | --- | --- | --- | --- | --- | --- | --- | --- | --- |
| CC(=O)NC[C@H]1CN(c2ccc(-c3ccc(/C=N/N4CCOCC4)c(O)c3)c(F)c2)C(=O)O1 | 0.25 (≈ 0.548 µM) | 0.25 (≈ 0.548 µM) | 0.25 (≈ 0.548 µM) | 0.25 (≈ 0.548 µM) | 0.25 (≈ 0.548 µM) | – | – | – | – | – | – |
| CC(=O)NC[C@H]1CN(c2ccc(-c3ccc(/C=N/N4CCNCC4)c(F)c3)c(F)c2)C(=O)O1 | 0.5 (≈ 1.09 µM) | 0.5 (≈ 1.09 µM) | 0.5 (≈ 1.09 µM) | 0.5 (≈ 1.09 µM) | 0.5 (≈ 1.09 µM) | – | – | – | – | – | – |
| CCC(=O)N1CCN(/N=C/c2ccc(-c3ccc(N4C[C@H](CNC(C)=O)OC4=O)cc3F)cn2)CC1 | 1 (≈ 2.01 µM) | 0.5 (≈ 1.01 µM) | 1 (≈ 2.01 µM) | 1 (≈ 2.01 µM) | 1 (≈ 2.01 µM) | – | – | – | – | – | – |
| CC(=O)NC[C@H]1CN(c2ccc(-c3ccc(/C=N/N4CCN(C)CC4)cn3)c(F)c2)C(=O)O1 | 1 (≈ 2.2 µM) | 2 (≈ 4.4 µM) | 2 (≈ 4.4 µM) | 2 (≈ 4.4 µM) | 2 (≈ 4.4 µM) | – | – | – | – | – | – |
| CC(=O)NC[C@H]1CN(c2ccc(-c3ccc(/C=N/N4CCSCC4)c(C)c3)c(F)c2)C(=O)O1 | 1 (≈ 2.13 µM) | 1 (≈ 2.13 µM) | 2 (≈ 4.25 µM) | 2 (≈ 4.25 µM) | 1 (≈ 2.13 µM) | – | – | – | – | – | – |
| CC(=O)NC[C@H]1CN(c2ccc(-c3ccc(/C=N/N4CCN(C(=O)c5ccccc5)CC4)nc3)c(F)c2)C(=O)O1 | 1 (≈ 1.84 µM) | 1 (≈ 1.84 µM) | 2 (≈ 3.67 µM) | 1 (≈ 1.84 µM) | 2 (≈ 3.67 µM) | – | – | – | – | – | – |
| CC(=O)NC[C@H]1CN(c2ccc(-c3ccc(/C=N/N4CCNCC4)cn3)c(F)c2)C(=O)O1 | 2 (≈ 4.54 µM) | 2 (≈ 4.54 µM) | 2 (≈ 4.54 µM) | 2 (≈ 4.54 µM) | 2 (≈ 4.54 µM) | – | – | – | – | – | – |
| CC(=O)NC[C@H]1CN(c2ccc(-c3ccc(/C=N/N4CCOCC4)c(F)c3)c(F)c2)C(=O)O1 | 0.25 (≈ 0.545 µM) | 0.25 (≈ 0.545 µM) | 0.25 (≈ 0.545 µM) | 0.25 (≈ 0.545 µM) | 0.25 (≈ 0.545 µM) | 80 | – | – | – | – | – |
| CC(=O)NC[C@H]1CN(c2ccc(-c3ccc(/C=N/N4CCNCC4)c(C)c3)c(F)c2)C(=O)O1 | 0.5 (≈ 1.1 µM) | 0.5 (≈ 1.1 µM) | 0.5 (≈ 1.1 µM) | 0.5 (≈ 1.1 µM) | 0.5 (≈ 1.1 µM) | – | – | – | – | – | – |
| CC(=O)NC[C@H]1CN(c2ccc(-c3ccc(/C=N/N4CCS(=O)(=O)CC4)c(O)c3)c(F)c2)C(=O)O1 | 0.25 (≈ 0.496 µM) | 0.25 (≈ 0.496 µM) | 0.25 (≈ 0.496 µM) | 0.125 (≈ 0.248 µM) | 0.25 (≈ 0.496 µM) | 67 | 1 to 2 (≈ 1.98 to 3.96 µM) | 1 to 2 (≈ 1.98 to 3.96 µM) | 1 to 2 (≈ 1.98 to 3.96 µM) | – | – |
| CC(=O)NC[C@H]1CN(c2ccc(-c3ccc(/C=N/N4CC[S+]([O-])CC4)nc3)c(F)c2)C(=O)O1 | 0.25 (≈ 0.528 µM) | 0.5 (≈ 1.06 µM) | 0.5 (≈ 1.06 µM) | 0.25 (≈ 0.528 µM) | 0.5 (≈ 1.06 µM) | – | – | – | – | – | – |
| CC(=O)NC[C@H]1CN(c2ccc(-c3ccc(/C=N/N4CCN(C)CC4)c(C(F)(F)F)c3)c(F)c2)C(=O)O1 | 2 (≈ 3.83 µM) | 2 (≈ 3.83 µM) | 2 (≈ 3.83 µM) | 2 (≈ 3.83 µM) | 2 (≈ 3.83 µM) | – | – | – | – | – | – |
| COC(=O)N1CCN(/N=C/c2ccc(-c3ccc(N4C[C@H](CNC(C)=O)OC4=O)cc3F)cn2)CC1 | 1 (≈ 2.01 µM) | 0.5 (≈ 1 µM) | 1 (≈ 2.01 µM) | 1 (≈ 2.01 µM) | 2 (≈ 4.01 µM) | – | – | – | – | – | – |
| CC(=O)NC[C@H]1CN(c2ccc(N3CCOCC3)c(F)c2)C(=O)O1 [LINEZOLID] | 1 (≈ 2.96 µM) | 2 (≈ 5.93 µM) | > 16 | 1 (≈ 2.96 µM) | 1 (≈ 2.96 µM) | – | 1 to 4 (≈ 2.96 to 11.9 µM) | 1 to 4 (≈ 2.96 to 11.9 µM) | > 16 | Stable | > 25 |
